We go through twelve molecules from ChEMBL document CHEMBL1926643, “Synthesis, anti-inflammatory activity and molecular docking studies of 2,5-diarylfuran amino acid derivatives” (Eur J Med Chem, 2012).

Calls of active or inactive are those of the source. The rule behind the calls is not given here.

Series [1] deals with Neutrophil. Briefly: Antiinflammatory activity in Wistar rat neutrophils assessed as decrease in LPS-induced PGE2 secretion at 10 nM after 18 hrs by EIA. Type of series: functional, cell-based. The method, boiled down: (§1)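 Neutrophils were taken from male Wistar rats 4 h after intraperitoneal oyster glycogen (1%, 10 mL). Cells were cultured in RPMI1640 with 10% FBS, with compound at 10 nM, with or without LPS, for 18 h. PGE₂ in the culture supernatant was quantified by EIA. Data are the mean ± s.e.m. of cells from four animals, compared against medium-only control cells.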

Series [2] has as its system Neutrophil. The series is described as follows: Antiinflammatory activity in Wistar rat neutrophils assessed as decrease in PGE2 level at 10 nM after 18 hrs by EIA. It is filed as functional, cell-based. The method, boiled down:
as §1

Series [3] addresses T1, Prostaglandin G/H synthase 1 (Rattus norvegicus) (UniProt Q63921).
T1 sequence (whole entry): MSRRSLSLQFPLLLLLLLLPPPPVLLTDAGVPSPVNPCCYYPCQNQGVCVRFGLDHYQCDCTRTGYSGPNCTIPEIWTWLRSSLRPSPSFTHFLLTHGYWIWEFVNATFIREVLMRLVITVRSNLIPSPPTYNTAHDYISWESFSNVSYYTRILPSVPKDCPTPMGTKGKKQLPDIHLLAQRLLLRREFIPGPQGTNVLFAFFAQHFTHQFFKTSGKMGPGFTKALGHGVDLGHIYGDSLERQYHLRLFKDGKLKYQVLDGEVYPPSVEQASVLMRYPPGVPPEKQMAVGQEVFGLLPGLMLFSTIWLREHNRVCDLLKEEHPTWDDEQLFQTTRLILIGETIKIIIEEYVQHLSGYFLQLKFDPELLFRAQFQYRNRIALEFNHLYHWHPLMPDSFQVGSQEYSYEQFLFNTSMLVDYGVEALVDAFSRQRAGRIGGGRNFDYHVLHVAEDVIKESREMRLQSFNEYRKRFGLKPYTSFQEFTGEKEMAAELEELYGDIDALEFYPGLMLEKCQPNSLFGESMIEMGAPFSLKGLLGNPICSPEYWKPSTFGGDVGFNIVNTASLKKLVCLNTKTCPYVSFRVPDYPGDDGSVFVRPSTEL
The series is described as follows: Inhibition of COX-1 in rat leukocytes assessed as reduction in PGE2 production from arachidonic acid at 10 nM preincubated for 10 mins by EIA. Type of series: cell-based.

A short description of series [4]: Cytotoxicity against Wistar rat neutrophils assessed as reduction in cell viability at 10 nM after 18 hrs by trypan blue staining method. The conditions noted are these: neutrophil, 0.01 µM. It is filed as cell-based. The method, boiled down:
(§2)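 Neutrophils were elicited in male Wistar rats by intraperitoneal oyster glycogen (1%, 10 mL) and harvested after 4 h. Cells were exposed to compound at 1, 10, 100 or 1000 nM, with or without LPS, for 18 h in RPMI1640 with 10% FBS. Viability was scored by trypan blue staining against medium-only controls.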

A short description of series [5]: Cytotoxicity against LPS-stimulated Wistar rat neutrophils assessed as reduction in cell viability at 10 nM after 18 hrs by trypan blue staining method. Type of series: cell-based. The conditions noted are these: neutrophil, 0.01 µM. In a few lines: as §2

On to `Cc1ccc(-c2cc(C(F)(F)F)nn2-c2ccc(S(N)(=O)=O)cc2)cc1`, for which, in the series with Neutrophil [1], the result was Active. Besides, the result in the series on Neutrophil [2] was inactive.

Turning to `COc1ccc(-c2ccc(-c3cccc(NC(=O)[C@H](CCSC)NC(=O)OC(C)(C)C)c3)o2)cc1`, in series [3], the inhibition result is “inactive”.

Turning to `COc1ccc(-c2ccc(-c3cccc(NC(=O)[C@H](CSCc4ccccc4)NC(=O)OCc4ccccc4)c3)o2)cc1`, the inhibition entry in series [3] was “inactive”. Besides, the outcome in the series with Neutrophil [1] and with Neutrophil [2] was inactive. Further, the Activity result in series [4] and in series [5] was “Non-toxic” throughout.

Turning to `COc1ccc(-c2ccc(-c3cccc(NC(=O)[C@H](Cc4ccccc4)NC(=O)OC(C)(C)C)c3)o2)cc1`, the inhibition entry in series [3] was “inactive”. The result with Neutrophil [1] and with Neutrophil [2] was inactive. The Activity entry in series [4] and in series [5] was “Non-toxic” in each case.

As for `COc1ccc(-c2ccc(-c3cccc(NC(=O)[C@@H](NC(=O)OC(C)(C)C)C(C)C)c3)o2)cc1`, the inhibition result in series [3] was “inactive”. Moreover, the outcome with Neutrophil [1] and in the series on Neutrophil [2] was inactive. For the same molecule, the Activity result in series [4] and in series [5] was “Non-toxic” throughout.

With `COc1ccc(-c2ccc(-c3cccc(NC(=O)[C@H](CCCNC(=N)NS(=O)(=O)c4ccc(C)cc4)NC(=O)OC(C)(C)C)c3)o2)cc1`, the inhibition result in series [3] was “inactive”.

Regarding `COc1ccc(-c2ccc(-c3cccc(NC(=O)[C@@H]4CCCN4C(=O)OC(C)(C)C)c3)o2)cc1`, the inhibition result in series [3] was “inactive”. Also, the outcome with Neutrophil [1] was Active. Moreover, the Activity result in series [4] and in series [5] was “Non-toxic” in each case. Besides, the outcome with Neutrophil [2] was inactive.

On to `COc1ccc(-c2ccc(-c3cccc(NC(=O)[C@H](C)NC(=O)OC(C)(C)C)c3)o2)cc1`, for which the inhibition entry in series [3] is “inactive”.

Regarding `COc1ccc(-c2ccc(-c3cccc(NC(=O)[C@H](COC(=O)c4ccccc4)NC(=O)OC(C)(C)C)c3)o2)cc1`, the inhibition result in series [3] was “inactive”.

Consider `COc1ccc(-c2ccc(-c3cccc(NC(=O)CNC(=O)OC(C)(C)C)c3)o2)cc1`, for which, in series [3], the inhibition entry was “inactive”.

In the case of `COc1ccc(-c2ccc(-c3cccc(NC(=O)[C@H](CCC(=O)OC(C)(C)C)NC(=O)OCC4c5ccccc5-c5ccccc54)c3)o2)cc1`, the inhibition entry in series [3] is “inactive”.

As for `COc1ccc(-c2ccc(-c3cccc(NC(=O)[C@H](CC(C)C)NC(=O)OC(C)(C)C)c3)o2)cc1`, the inhibition result in series [3] is “inactive”.
